Assay [1] relates to Phosphatidylinositol 4,5-bisphosphate 3-kinase catalytic subunit alpha isoform (Homo sapiens), P42336 [H1047L]. As to the kind of experiment: Binding affinity to human partial length PIK3CA H1047L mutant (R108 to N1068 residues) expressed in mammalian expression system assessed as residual binding level at 1 uM by Kinomescan method relative to control. In short, it runs like this: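 KinomeScan active site-directed competition binding panel (468 kinases), compound tested at 1 μM. Result expressed as remaining kinase signal versus DMSO control (percent of control).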

In assay [2] the target is Serine/threonine-protein kinase MAK (Homo sapiens) (UniProt P20794). Kind of assay: Binding affinity to wild-type human partial length MAK (M1 to P314 residues) expressed in bacterial expression system assessed as residual binding level at 1 uM by Kinomescan method relative to control. In short, it runs like this: (§1)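 Active-site-directed competition binding panel of 468 kinases (KinomeScan), compound at 1 μM. The read-out is kinase remaining bound, given as a percentage of the DMSO control. […]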

Assay [3] concerns the target Inhibitor of nuclear factor kappa-B kinase subunit beta (Homo sapiens) (UniProt O14920). As to the kind of experiment: Binding affinity to wild-type human full length IKK-beta (M1 to S756 residues) expressed in mammalian expression system assessed as residual binding level at 1 uM by Kinomescan method relative to control. In short, it runs like this:
(§2)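 Active-site-directed KinomeScan competition binding panel covering 468 kinases, compound tested at 1 μM. Each readout is the kinase signal remaining with compound, expressed as a percentage of the DMSO control. […]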

Assay [4] addresses Serine/threonine-protein kinase PRP4 homolog (Homo sapiens) (UniProt Q13523). Kind of assay: Binding affinity to wild-type human partial length PRP4 (D657 to I1007 residues) expressed in bacterial expression system assessed as residual binding level at 1 uM by Kinomescan method relative to control. In outline:
as §1

Assay [5] deals with Ephrin type-B receptor 6 (Homo sapiens) (UniProt O15197). As to the kind of experiment: Binding affinity to wild-type human partial length EPHB6 (Q634 to P948 residues) expressed in mammalian expression system assessed as residual binding level at 1 uM by Kinomescan method relative to control. In outline: as §1
Chain of Ephrin type-B receptor 6 (Homo sapiens) (O15197 whole entry, the tested form may be a part): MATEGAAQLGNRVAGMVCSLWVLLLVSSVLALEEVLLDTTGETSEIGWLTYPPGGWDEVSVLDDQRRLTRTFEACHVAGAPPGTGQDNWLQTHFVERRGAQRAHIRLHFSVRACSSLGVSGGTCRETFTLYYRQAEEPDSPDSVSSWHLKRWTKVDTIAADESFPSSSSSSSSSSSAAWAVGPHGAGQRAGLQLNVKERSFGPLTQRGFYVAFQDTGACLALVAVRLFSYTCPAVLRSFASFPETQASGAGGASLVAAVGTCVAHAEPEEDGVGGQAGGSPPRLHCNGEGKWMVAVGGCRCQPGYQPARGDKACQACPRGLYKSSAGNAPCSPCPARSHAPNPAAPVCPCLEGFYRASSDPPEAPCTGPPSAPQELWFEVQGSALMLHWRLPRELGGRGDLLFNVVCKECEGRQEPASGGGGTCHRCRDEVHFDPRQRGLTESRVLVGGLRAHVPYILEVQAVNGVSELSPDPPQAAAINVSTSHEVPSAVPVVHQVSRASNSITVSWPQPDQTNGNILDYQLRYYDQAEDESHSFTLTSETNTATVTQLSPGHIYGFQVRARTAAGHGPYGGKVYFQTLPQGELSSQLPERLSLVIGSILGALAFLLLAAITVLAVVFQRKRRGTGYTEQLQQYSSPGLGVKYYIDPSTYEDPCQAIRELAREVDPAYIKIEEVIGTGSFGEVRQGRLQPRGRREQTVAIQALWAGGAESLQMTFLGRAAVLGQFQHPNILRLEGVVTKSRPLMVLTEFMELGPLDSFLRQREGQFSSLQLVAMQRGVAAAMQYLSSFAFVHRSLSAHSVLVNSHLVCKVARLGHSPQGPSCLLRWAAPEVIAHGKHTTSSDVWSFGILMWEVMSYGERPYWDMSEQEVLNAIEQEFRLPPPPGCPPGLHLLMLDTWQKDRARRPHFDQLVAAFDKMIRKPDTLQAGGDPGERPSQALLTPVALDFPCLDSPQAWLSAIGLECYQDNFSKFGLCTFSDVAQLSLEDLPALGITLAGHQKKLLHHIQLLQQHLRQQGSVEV
Assay [6] addresses Macrophage colony-stimulating factor 1 receptor (Homo sapiens) (UniProt P07333). As to the kind of experiment: Binding affinity to wild-type human partial length autoinhibited CSF1R (Y538 to S939 residues) expressed in mammalian expression system assessed as residual binding level at 1 uM by Kinomescan method relative to control. In short, it runs like this:
(§3)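 Active site-directed competition binding panel (KinomeScan, 468 kinases). Test compound at 1 μM. Read-out is kinase binding remaining versus DMSO control, expressed as percent of control. Scores above 35% are treated as weak binding.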

Assay [7] has as its target Tyrosine-protein kinase Fer (Homo sapiens) (UniProt P16591). Kind of assay: Binding affinity to wild-type human partial length FER (S542 to T822 residues) expressed in bacterial expression system assessed as residual binding level at 1 uM by Kinomescan method relative to control.
The target in assay [8] is Serine/threonine-protein kinase VRK2 (Homo sapiens) (UniProt Q86Y07). Kind of assay: Binding affinity to wild-type human partial length VRK2 (M1 to T336 residues) expressed in mammalian expression system assessed as residual binding level at 1 uM by Kinomescan method relative to control. In short, it runs like this: as §3
Chain of Serine/threonine-protein kinase VRK2 (Homo sapiens) (Q86Y07 whole entry, the tested form may be a part): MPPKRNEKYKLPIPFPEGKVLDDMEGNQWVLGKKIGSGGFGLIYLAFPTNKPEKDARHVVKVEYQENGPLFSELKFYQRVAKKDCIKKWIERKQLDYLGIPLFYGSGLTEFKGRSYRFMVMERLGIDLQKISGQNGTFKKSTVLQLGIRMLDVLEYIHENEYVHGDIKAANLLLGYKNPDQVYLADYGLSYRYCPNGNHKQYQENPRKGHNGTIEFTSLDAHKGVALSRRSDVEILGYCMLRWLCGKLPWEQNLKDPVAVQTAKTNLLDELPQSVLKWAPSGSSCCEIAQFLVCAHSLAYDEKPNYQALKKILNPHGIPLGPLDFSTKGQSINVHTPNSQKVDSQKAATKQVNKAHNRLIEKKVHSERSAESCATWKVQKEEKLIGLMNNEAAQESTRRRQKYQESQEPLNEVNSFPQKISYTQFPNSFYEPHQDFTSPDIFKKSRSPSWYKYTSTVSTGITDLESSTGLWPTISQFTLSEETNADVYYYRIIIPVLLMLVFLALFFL
The target of assay [9] is Mitogen-activated protein kinase kinase kinase 10 (Homo sapiens) (UniProt Q02779). As to the kind of experiment: Binding affinity to wild-type human partial length MLK2 (V52 to W380 residues) expressed in bacterial expression system assessed as residual binding level at 1 uM by Kinomescan method relative to control.
Chain of Mitogen-activated protein kinase kinase kinase 10 (Homo sapiens) (Q02779 whole entry, looked up, the tested form may be a part): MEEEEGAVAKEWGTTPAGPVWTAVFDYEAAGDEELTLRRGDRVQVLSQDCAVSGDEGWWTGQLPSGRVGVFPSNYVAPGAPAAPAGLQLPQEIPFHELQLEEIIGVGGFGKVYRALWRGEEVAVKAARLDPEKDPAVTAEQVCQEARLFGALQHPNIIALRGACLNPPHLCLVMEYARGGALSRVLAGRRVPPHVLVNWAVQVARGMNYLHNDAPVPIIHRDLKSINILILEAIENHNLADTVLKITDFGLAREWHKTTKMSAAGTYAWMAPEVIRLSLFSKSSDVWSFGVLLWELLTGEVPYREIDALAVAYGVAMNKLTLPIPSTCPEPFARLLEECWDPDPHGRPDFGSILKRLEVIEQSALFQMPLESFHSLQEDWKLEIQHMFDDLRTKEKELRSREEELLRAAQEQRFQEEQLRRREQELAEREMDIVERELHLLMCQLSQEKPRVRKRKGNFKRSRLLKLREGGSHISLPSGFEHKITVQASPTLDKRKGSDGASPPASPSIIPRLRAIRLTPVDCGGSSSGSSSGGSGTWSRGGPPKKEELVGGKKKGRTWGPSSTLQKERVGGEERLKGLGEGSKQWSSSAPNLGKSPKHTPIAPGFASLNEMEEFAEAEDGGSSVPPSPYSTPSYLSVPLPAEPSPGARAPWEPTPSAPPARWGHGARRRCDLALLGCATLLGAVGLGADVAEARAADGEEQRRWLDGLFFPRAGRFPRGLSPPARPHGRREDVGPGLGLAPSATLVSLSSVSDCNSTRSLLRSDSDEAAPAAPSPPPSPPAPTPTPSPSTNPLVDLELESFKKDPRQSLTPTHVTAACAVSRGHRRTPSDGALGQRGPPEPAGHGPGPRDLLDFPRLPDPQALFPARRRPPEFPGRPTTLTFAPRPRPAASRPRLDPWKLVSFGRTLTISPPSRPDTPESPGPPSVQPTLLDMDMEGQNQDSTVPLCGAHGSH
Assay [10] addresses Maternal embryonic leucine zipper kinase (Homo sapiens) (UniProt Q14680). As to the kind of experiment: Binding affinity to wild-type human full length MELK (M1 to V651 residues) expressed in bacterial expression system assessed as residual binding level at 1 uM by Kinomescan method relative to control. In outline:
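Active-site-directed competition binding panel (KinomeScan) covering 468 kinases. Test agent was screened at 1 μM. The read-out is the remaining kinase signal expressed relative to a DMSO control. Scores above 35%, taken as weak binding, were not reported.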

In the next assay the test system is MDA-MB-231. As to the kind of experiment: Antiproliferative activity against human MDA-MB-231 cells assessed as reduction in cell viability incubated for 72 hrs by cell-titer glo assay. The following applies: MDA-MB-231, 72 h.
Assay [11] has as its system Tyrosine-protein kinase ABL1 (Homo sapiens), P00519 [Q252H]. Kind of assay: Binding affinity to human phosphorylated ABL1 Q252H mutant expressed in mammalian expression system assessed as residual binding level at 1 uM by Kinomescan method relative to control. In short, it runs like this: as §2
For assay [12], the target named is Serine/threonine-protein kinase Chk2 (Homo sapiens) (UniProt O96017). As to the kind of experiment: Binding affinity to wild-type human partial length CHEK2 (S253 to E574 residues) expressed in bacterial expression system assessed as residual binding level at 1 uM by Kinomescan method relative to control. In outline: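 KinomeScan, an active site-directed competition binding panel of 468 kinases. The test compound was at 1 μM. The readout is remaining kinase binding as a percentage of the DMSO control. Scores above 35% were treated as weak binding and not listed.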

The target of assay [13] is Serine/threonine-protein kinase ULK3 (Homo sapiens) (UniProt Q6PHR2). As to the kind of experiment: Binding affinity to wild-type human partial length ULK3 (M1 to Q290 residues) expressed in mammalian expression system assessed as residual binding level at 1 uM by Kinomescan method relative to control.
Chain of Serine/threonine-protein kinase ULK3 (Homo sapiens) (Q6PHR2 whole entry, the tested form may be a part): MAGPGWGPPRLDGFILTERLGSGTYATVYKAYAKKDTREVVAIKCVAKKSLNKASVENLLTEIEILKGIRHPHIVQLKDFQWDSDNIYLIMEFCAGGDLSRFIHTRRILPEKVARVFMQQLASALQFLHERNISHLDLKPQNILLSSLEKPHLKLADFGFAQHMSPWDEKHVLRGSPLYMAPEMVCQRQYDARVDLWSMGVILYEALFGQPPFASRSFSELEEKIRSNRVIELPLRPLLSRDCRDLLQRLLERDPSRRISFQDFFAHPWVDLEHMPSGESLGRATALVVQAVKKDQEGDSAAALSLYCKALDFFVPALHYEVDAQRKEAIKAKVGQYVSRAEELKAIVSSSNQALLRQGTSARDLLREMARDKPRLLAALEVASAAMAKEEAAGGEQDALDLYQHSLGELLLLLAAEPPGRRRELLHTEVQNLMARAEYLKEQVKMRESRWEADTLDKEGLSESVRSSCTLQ
Assay [14] deals with Cyclin-dependent kinase 4 (Homo sapiens) (UniProt P11802). As to the kind of experiment: Binding affinity to wild-type human full length CDK4 (M1 to E303 residues) expressed in mammalian expression system assessed as residual binding level at 1 uM by Kinomescan method relative to control. In short, it runs like this: as §2
Chain of Cyclin-dependent kinase 4 (Homo sapiens) (P11802 whole entry, the tested form may be a part): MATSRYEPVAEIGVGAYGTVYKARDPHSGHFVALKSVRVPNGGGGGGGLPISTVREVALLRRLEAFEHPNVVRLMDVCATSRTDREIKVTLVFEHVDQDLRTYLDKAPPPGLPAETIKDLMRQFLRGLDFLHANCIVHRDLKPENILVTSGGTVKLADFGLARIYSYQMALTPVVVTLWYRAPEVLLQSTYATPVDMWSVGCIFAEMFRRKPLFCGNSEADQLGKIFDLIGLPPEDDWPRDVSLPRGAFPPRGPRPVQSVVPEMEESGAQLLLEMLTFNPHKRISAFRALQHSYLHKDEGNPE
Assay [15] concerns the target Mitogen-activated protein kinase; ERK1/ERK2 (Homo sapiens) (UniProt P27361+P28482). Kind of assay: Inhibition of ERK1/2 in human HCC827 cells assessed as blocking of ERK1/2 pulldown at 1 uM in presence of TL13-68 incubated for 2 hrs by Western blot analysis. Type of assay: cell-based. In short, it runs like this:
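H1975 or HCC827 cells treated with 1 μM compound or DMSO for 2 h, rinsed twice in cold PBS, and lysed in M-PER with protease/phosphatase inhibitors. Lysate rocked overnight at 4 °C with 1 μM TL13-68, then streptavidin pulldown with five cold washes. Bound kinases detected by Western blot. Two independent experiments.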

Assay [16] has as its target Ribosomal protein S6 kinase alpha-2 (Homo sapiens) (UniProt Q15349). As to the kind of experiment: Binding affinity to wild-type human partial length N- terminal RSK3 kinase domain 1 (M1 to Q385 residues) expressed in bacterial expression system assessed as residual binding level at 1 uM by Kinomescan method relative to control.
For assay [17], the target named is Phosphatidylinositol 4-phosphate 3-kinase C2 domain-containing subunit beta (Homo sapiens) (UniProt O00750). As to the kind of experiment: Binding affinity to wild-type human partial length PIK3C2B (M1 to L1634 residues) expressed in mammalian expression system assessed as residual binding level at 1 uM by Kinomescan method relative to control.
In assay [18] the target is Mitogen-activated protein kinase kinase kinase kinase 5 (Homo sapiens) (UniProt Q9Y4K4). Kind of assay: Binding affinity to wild-type human partial length MAP4K5 (M1 to P297 residues) expressed in bacterial expression system assessed as residual binding level at 1 uM by Kinomescan method relative to control.

pIC50: −log10 of the molar value. Calls of active or inactive are those of the source. No cut-off for these calls is given here.

Chain of Maternal embryonic leucine zipper kinase (Homo sapiens) (Q14680 whole entry, looked up, the tested form may be a part): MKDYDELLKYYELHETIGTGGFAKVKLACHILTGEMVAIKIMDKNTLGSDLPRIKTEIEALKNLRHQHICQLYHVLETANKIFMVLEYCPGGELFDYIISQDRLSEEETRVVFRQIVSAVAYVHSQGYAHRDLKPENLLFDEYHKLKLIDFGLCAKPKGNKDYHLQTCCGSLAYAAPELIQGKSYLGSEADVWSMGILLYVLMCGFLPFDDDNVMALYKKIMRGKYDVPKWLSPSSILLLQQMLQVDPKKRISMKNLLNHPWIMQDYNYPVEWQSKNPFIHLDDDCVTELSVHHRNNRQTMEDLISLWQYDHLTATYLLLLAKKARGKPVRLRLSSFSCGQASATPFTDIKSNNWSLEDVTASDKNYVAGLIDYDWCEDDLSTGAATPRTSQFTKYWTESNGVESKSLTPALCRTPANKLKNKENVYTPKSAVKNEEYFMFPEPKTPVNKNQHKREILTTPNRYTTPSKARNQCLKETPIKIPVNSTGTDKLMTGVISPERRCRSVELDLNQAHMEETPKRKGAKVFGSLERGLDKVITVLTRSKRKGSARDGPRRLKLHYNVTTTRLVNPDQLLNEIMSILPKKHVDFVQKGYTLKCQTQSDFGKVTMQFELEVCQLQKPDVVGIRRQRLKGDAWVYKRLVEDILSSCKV
Chain of Mitogen-activated protein kinase; ERK1/ERK2 (Homo sapiens) (P27361 whole entry, looked up): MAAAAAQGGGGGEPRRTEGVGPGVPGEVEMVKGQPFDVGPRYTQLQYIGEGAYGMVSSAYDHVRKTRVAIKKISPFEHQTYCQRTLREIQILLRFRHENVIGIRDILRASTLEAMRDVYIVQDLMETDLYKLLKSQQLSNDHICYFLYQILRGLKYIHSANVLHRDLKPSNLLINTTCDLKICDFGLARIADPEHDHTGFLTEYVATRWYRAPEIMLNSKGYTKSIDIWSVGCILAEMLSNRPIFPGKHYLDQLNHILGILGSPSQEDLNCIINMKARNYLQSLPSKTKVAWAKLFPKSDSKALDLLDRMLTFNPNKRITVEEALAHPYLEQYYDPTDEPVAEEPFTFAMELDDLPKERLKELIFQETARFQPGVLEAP
Chain of Mitogen-activated protein kinase; ERK1/ERK2 (Homo sapiens) (P28482 whole entry, looked up): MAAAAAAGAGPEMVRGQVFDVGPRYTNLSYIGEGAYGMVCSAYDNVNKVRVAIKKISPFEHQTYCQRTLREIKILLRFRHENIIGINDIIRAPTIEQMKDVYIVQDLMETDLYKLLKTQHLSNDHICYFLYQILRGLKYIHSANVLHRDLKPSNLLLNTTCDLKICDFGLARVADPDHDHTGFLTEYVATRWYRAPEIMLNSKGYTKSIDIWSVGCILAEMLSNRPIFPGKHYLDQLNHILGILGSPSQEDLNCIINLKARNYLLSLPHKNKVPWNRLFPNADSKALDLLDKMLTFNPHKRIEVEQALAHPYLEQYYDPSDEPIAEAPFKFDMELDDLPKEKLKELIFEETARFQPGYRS

Regarding `C=CC(=O)Nc1ccccc1Nc1nc(Nc2ccc(N3CCN(C)CC3)cc2)ncc1C(=O)Nc1c(C)cccc1Cl`, the Activity in assay [1] came out at 71%; in assay [2], 70%; in assay [3], 100%; in assay [4], 81%; in assay [5], 6%; in [6], 79%. For the same compound, the Activity in assay [7] came out at 100%; in assay [8], 71%; in assay [9], 100%; in [10] it was 100%; in assay [11] it was 0.7%; in [12], 90%. Besides, the Activity in assay [13] is 100%; in [14], 97%; in [16] it was 100%; in assay [17] it was 100%; in [18], 100%. Besides, the negative-log IC50 (pIC50) in the assay on MDA-MB-231 was 6.52. Moreover, the inhibition result in assay [15] was “inactive”.
